Source: ChEMBL document CHEMBL3045298, “Furan-2,5-dimethylene-tethered bis-imidacloprid insecticide conferring high potency” (J Agric Food Chem, 2010)

Test system: Musca domestica
Assay: Insecticidal activity against Musca domestica (house fly) measured after intrathoracic compound injection in presence of cytochrome P450 inhibitor O-propyl O-(2-propynyl) phenylphosphonate
Assay type: functional
Procedure, shortened: (§1)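 Houseflies were first pretreated with the P450 inhibitor O-propyl O-(2-propynyl) phenylphosphonate, then dosed by intrathoracic injection. Lethality was scored 24 h after administration, and the 50% lethal dose was determined.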

Compound	LD50 [mg/kg]
O=C(CN1CCN(Cc2ccc(Cl)nc2)/C1=N\[N+](=O)[O-])OCCOC(=O)CN1CCN(Cc2ccc(Cl)nc2)/C1=N\[N+](=O)[O-]	> 1
O=[N+]([O-])/N=C1\N(Cc2ccc(Cl)nc2)CCN1Cc1ccccc1-c1ccccc1CN1CCN(Cc2ccc(Cl)nc2)/C1=N\[N+](=O)[O-]	> 1
O=C(/N=C1/N(CCCCCCCCN2CCN(Cc3ccc(Cl)nc3)/C2=N\C(=O)C(F)(F)F)CCN1Cc1ccc(Cl)nc1)C(F)(F)F	> 1
O=C(/N=C1/N(CCCCCCN2CCN(Cc3ccc(Cl)nc3)/C2=N/C(=O)C(F)(F)F)CCN1Cc1ccc(Cl)nc1)C(F)(F)F	> 1
O=[N+]([O-])/N=C1\N(Cc2ccc(Cl)nc2)CCN1Cc1ccc(CN2CCN(Cc3ccc(Cl)nc3)/C2=N\[N+](=O)[O-])o1	0.14
O=[N+]([O-])NC1=NCCN1Cc1ccc(Cl)nc1 [IMIDACLOPRID]	0.03
O=[N+]([O-])/N=C1\N(Cc2ccc(Cl)nc2)CCN1Cc1cccc(CN2CCN(Cc3ccc(Cl)nc3)/C2=N\[N+](=O)[O-])n1	> 1
O=C(/N=C1/N(CCCCCCCN2CCN(Cc3ccc(Cl)nc3)/C2=N/C(=O)C(F)(F)F)CCN1Cc1ccc(Cl)nc1)C(F)(F)F	> 1
O=[N+]([O-])/N=C1\N(Cc2ccc(Cl)nc2)CCN1Cc1ccc(CN2CCN(Cc3ccc(Cl)nc3)/C2=N\[N+](=O)[O-])s1	1
O=[N+]([O-])/N=C1/N(CCCOCCCN2CCN(Cc3ccc(Cl)nc3)/C2=N\[N+](=O)[O-])CCN1Cc1ccc(Cl)nc1	> 1
O=[N+]([O-])/N=C1/N(Cc2ccc(Cc3ccc(CN4CCN(Cc5ccc(Cl)nc5)/C4=N\[N+](=O)[O-])cc3)cc2)CCN1Cc1ccc(Cl)nc1	> 1
O=[N+]([O-])/N=C1\N(Cc2ccc(Cl)nc2)CCN1Cc1cncc(CN2CCN(Cc3ccc(Cl)nc3)/C2=N\[N+](=O)[O-])c1	> 1
O=[N+]([O-])/N=C1/N(Cc2ccc(CN3CCN(Cc4ccc(Cl)nc4)/C3=N\[N+](=O)[O-])cc2)CCN1Cc1ccc(Cl)nc1	> 1
O=[N+]([O-])/N=C1\N(Cc2ccc(Cl)nc2)CCN1Cc1cccc(CN2CCN(Cc3ccc(Cl)nc3)/C2=N\[N+](=O)[O-])c1	> 1
CC(C)(CCN1CCN(Cc2ccc(Cl)nc2)/C1=N\[N+](=O)[O-])CCN1CCN(Cc2ccc(Cl)nc2)/C1=N\[N+](=O)[O-]	> 1
O=C(/N=C1/N(CCCCCN2CCN(Cc3ccc(Cl)nc3)/C2=N/C(=O)C(F)(F)F)CCN1Cc1ccc(Cl)nc1)C(F)(F)F	> 1
O=[N+]([O-])/N=C1/N(CCOCCN2CCN(Cc3ccc(Cl)nc3)/C2=N\[N+](=O)[O-])CCN1Cc1ccc(Cl)nc1	> 1

Biological target: T1, Nicotinic acetylcholine receptor alpha 5 subunit (Musca domestica, UniProt A9XFY4)
T1 sequence (A9XFY4 whole entry): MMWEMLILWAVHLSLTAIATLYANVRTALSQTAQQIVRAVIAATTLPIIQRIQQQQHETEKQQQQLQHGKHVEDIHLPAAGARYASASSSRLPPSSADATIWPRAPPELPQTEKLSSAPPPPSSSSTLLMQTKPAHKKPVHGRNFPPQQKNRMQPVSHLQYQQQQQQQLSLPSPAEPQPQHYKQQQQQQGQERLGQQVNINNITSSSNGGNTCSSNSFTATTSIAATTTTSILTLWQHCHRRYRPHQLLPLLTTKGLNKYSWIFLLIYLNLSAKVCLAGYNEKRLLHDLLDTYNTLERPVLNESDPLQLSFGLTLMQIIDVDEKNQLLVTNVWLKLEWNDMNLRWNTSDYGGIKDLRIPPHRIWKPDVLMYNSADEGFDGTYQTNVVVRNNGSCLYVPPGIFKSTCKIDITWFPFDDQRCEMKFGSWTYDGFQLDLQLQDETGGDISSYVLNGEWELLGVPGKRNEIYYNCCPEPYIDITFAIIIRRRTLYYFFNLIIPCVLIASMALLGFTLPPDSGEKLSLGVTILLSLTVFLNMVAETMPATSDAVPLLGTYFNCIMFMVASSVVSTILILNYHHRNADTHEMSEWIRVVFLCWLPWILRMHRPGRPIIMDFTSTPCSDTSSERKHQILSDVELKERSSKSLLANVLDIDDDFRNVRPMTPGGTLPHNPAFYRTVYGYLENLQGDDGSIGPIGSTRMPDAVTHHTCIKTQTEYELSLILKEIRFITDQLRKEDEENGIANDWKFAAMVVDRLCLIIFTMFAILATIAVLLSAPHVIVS
Assay: Displacement of [3H]IMI from Musca domestica (house fly) brain nicotinic acetylcholine receptor
Procedure, shortened: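 Native housefly (Musca domestica) brain nAChR preparation with [3H]IMI radioligand at 5 nM (Kd 5.4 nM). IC50 is the molar concentration inhibiting 50% of specific [3H]IMI binding, fitted by iterative nonlinear least-squares regression. Ki derived as IC50/(1 + [L]/Kd).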

Compound	Ki [nM]
O=C(CN1CCN(Cc2ccc(Cl)nc2)/C1=N\[N+](=O)[O-])OCCOC(=O)CN1CCN(Cc2ccc(Cl)nc2)/C1=N\[N+](=O)[O-]	1550
O=[N+]([O-])/N=C1\N(Cc2ccc(Cl)nc2)CCN1Cc1ccccc1-c1ccccc1CN1CCN(Cc2ccc(Cl)nc2)/C1=N\[N+](=O)[O-]	800
O=C(/N=C1/N(CCCCCCCCN2CCN(Cc3ccc(Cl)nc3)/C2=N\C(=O)C(F)(F)F)CCN1Cc1ccc(Cl)nc1)C(F)(F)F	26000
O=C(/N=C1/N(CCCCCCN2CCN(Cc3ccc(Cl)nc3)/C2=N/C(=O)C(F)(F)F)CCN1Cc1ccc(Cl)nc1)C(F)(F)F	26000
O=[N+]([O-])/N=C1\N(Cc2ccc(Cl)nc2)CCN1Cc1ccc(CN2CCN(Cc3ccc(Cl)nc3)/C2=N\[N+](=O)[O-])o1	30
O=[N+]([O-])NC1=NCCN1Cc1ccc(Cl)nc1 [IMIDACLOPRID]	4.6
O=[N+]([O-])/N=C1\N(Cc2ccc(Cl)nc2)CCN1Cc1cccc(CN2CCN(Cc3ccc(Cl)nc3)/C2=N\[N+](=O)[O-])n1	5200
O=C(/N=C1/N(CCCCCCCN2CCN(Cc3ccc(Cl)nc3)/C2=N/C(=O)C(F)(F)F)CCN1Cc1ccc(Cl)nc1)C(F)(F)F	2900
O=[N+]([O-])/N=C1\N(Cc2ccc(Cl)nc2)CCN1Cc1ccc(CN2CCN(Cc3ccc(Cl)nc3)/C2=N\[N+](=O)[O-])s1	150
O=[N+]([O-])/N=C1/N(CCCOCCCN2CCN(Cc3ccc(Cl)nc3)/C2=N\[N+](=O)[O-])CCN1Cc1ccc(Cl)nc1	2660
O=[N+]([O-])/N=C1/N(Cc2ccc(Cc3ccc(CN4CCN(Cc5ccc(Cl)nc5)/C4=N\[N+](=O)[O-])cc3)cc2)CCN1Cc1ccc(Cl)nc1	17000
O=[N+]([O-])/N=C1\N(Cc2ccc(Cl)nc2)CCN1Cc1cncc(CN2CCN(Cc3ccc(Cl)nc3)/C2=N\[N+](=O)[O-])c1	2300
O=[N+]([O-])/N=C1/N(Cc2ccc(CN3CCN(Cc4ccc(Cl)nc4)/C3=N\[N+](=O)[O-])cc2)CCN1Cc1ccc(Cl)nc1	2270
O=[N+]([O-])/N=C1\N(Cc2ccc(Cl)nc2)CCN1Cc1cccc(CN2CCN(Cc3ccc(Cl)nc3)/C2=N\[N+](=O)[O-])c1	2770
CC(C)(CCN1CCN(Cc2ccc(Cl)nc2)/C1=N\[N+](=O)[O-])CCN1CCN(Cc2ccc(Cl)nc2)/C1=N\[N+](=O)[O-]	1460
O=C(/N=C1/N(CCCCCN2CCN(Cc3ccc(Cl)nc3)/C2=N/C(=O)C(F)(F)F)CCN1Cc1ccc(Cl)nc1)C(F)(F)F	16000
O=[N+]([O-])/N=C1/N(CCOCCN2CCN(Cc3ccc(Cl)nc3)/C2=N\[N+](=O)[O-])CCN1Cc1ccc(Cl)nc1	530

Test system: Musca domestica
Assay: Insecticidal activity against Musca domestica (house fly) assessed as mortality at LD50 concentration intrathoracic injection in presence of cytochrome P450 inhibitor O-propyl O-(2-propynyl) phenylphosphonate
Assay type: functional
Procedure, shortened: as §1

Compound	mortality [%]
O=C(CN1CCN(Cc2ccc(Cl)nc2)/C1=N\[N+](=O)[O-])OCCOC(=O)CN1CCN(Cc2ccc(Cl)nc2)/C1=N\[N+](=O)[O-]	0
O=[N+]([O-])/N=C1\N(Cc2ccc(Cl)nc2)CCN1Cc1ccccc1-c1ccccc1CN1CCN(Cc2ccc(Cl)nc2)/C1=N\[N+](=O)[O-]	10
O=C(/N=C1/N(CCCCCCCCN2CCN(Cc3ccc(Cl)nc3)/C2=N\C(=O)C(F)(F)F)CCN1Cc1ccc(Cl)nc1)C(F)(F)F	0
O=C(/N=C1/N(CCCCCCN2CCN(Cc3ccc(Cl)nc3)/C2=N/C(=O)C(F)(F)F)CCN1Cc1ccc(Cl)nc1)C(F)(F)F	0
O=[N+]([O-])/N=C1\N(Cc2ccc(Cl)nc2)CCN1Cc1cccc(CN2CCN(Cc3ccc(Cl)nc3)/C2=N\[N+](=O)[O-])n1	0
O=C(/N=C1/N(CCCCCCCN2CCN(Cc3ccc(Cl)nc3)/C2=N/C(=O)C(F)(F)F)CCN1Cc1ccc(Cl)nc1)C(F)(F)F	0
O=[N+]([O-])/N=C1/N(CCCOCCCN2CCN(Cc3ccc(Cl)nc3)/C2=N\[N+](=O)[O-])CCN1Cc1ccc(Cl)nc1	0
O=[N+]([O-])/N=C1/N(Cc2ccc(Cc3ccc(CN4CCN(Cc5ccc(Cl)nc5)/C4=N\[N+](=O)[O-])cc3)cc2)CCN1Cc1ccc(Cl)nc1	0
O=[N+]([O-])/N=C1\N(Cc2ccc(Cl)nc2)CCN1Cc1cncc(CN2CCN(Cc3ccc(Cl)nc3)/C2=N\[N+](=O)[O-])c1	10
O=[N+]([O-])/N=C1/N(Cc2ccc(CN3CCN(Cc4ccc(Cl)nc4)/C3=N\[N+](=O)[O-])cc2)CCN1Cc1ccc(Cl)nc1	0
O=[N+]([O-])/N=C1\N(Cc2ccc(Cl)nc2)CCN1Cc1cccc(CN2CCN(Cc3ccc(Cl)nc3)/C2=N\[N+](=O)[O-])c1	0
CC(C)(CCN1CCN(Cc2ccc(Cl)nc2)/C1=N\[N+](=O)[O-])CCN1CCN(Cc2ccc(Cl)nc2)/C1=N\[N+](=O)[O-]	0
O=C(/N=C1/N(CCCCCN2CCN(Cc3ccc(Cl)nc3)/C2=N/C(=O)C(F)(F)F)CCN1Cc1ccc(Cl)nc1)C(F)(F)F	0
O=[N+]([O-])/N=C1/N(CCOCCN2CCN(Cc3ccc(Cl)nc3)/C2=N\[N+](=O)[O-])CCN1Cc1ccc(Cl)nc1	0
